Experiments:
[1] = system: Rattus norvegicus; experiment: In vivo ED40 is the raising diastolic blood pressure by 40 mm Hg in pithed rats. (postjunctional); type: functional; conditions: Artery
How it was run: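 Pithed rats, compound given iv in cumulative doses. ED40 is the dose (μg/kg) raising diastolic blood pressure by 40 mmHg. Separate groups of rats (n = 4-6).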

[2] = system: Rattus norvegicus; experiment: In vivo dose required to inhibit vas deferens contraction by 25% after pretreatment with prazosin in pithed rats. (prejunctional); type: functional
How it was run: (§1)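 Pithed rats pretreated with prazosin (1 mg/kg). Compound given iv in cumulative doses. ED25 is the dose (μg/kg) inhibiting vas deferens contraction by 25%. Separate groups of rats (n = 4-6).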

[3] = system: Adrenergic receptor alpha-2 (Rattus norvegicus); experiment: Agonism at alpha-2 adrenergic receptor, determined as dose required to produce a two fold shift of the cumulative dose-response curve to UK-14304 on the twitch response in rat vas deferens.
[4] = target: T1, Adrenergic receptor alpha-2 (Rattus norvegicus) (UniProt P22086+P19328+P22909); experiment: Antagonist potency towards alpha-2 adrenergic receptor determined as the dose required to produce a two fold shift of the dose-response curve to UK-14304 on the twitch response of the vas deferens (in vitro);AG- agonist; type: functional, tissue-based; conditions: filed as agonist
[5] = target: Adrenergic receptor alpha-1 (Rattus norvegicus) (UniProt P15823+P23944+P43140); experiment: Agonism at alpha-1 adrenergic receptor, determined as the dose required to produce a two fold shift of the cirazoline on diastolic blood pressure.; type: functional, tissue-based; conditions: Artery
[6] = system: Rattus norvegicus; experiment: In vivo antagonist dose producing two fold shift of cirazoline in pithed rats. (postjunctional);AG- agonist; type: functional, organism-based; conditions: filed as agonist
How it was run: (§2)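 Pithed rats, iv. Antagonist given before a cumulative dose-response curve to cirazoline on diastolic blood pressure. DR2 is the antagonist dose (μg/kg) giving a twofold rightward shift. Separate groups of rats (n = 4-6).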

[7] = system: Rattus norvegicus; experiment: In vivo antagonist dose producing two fold shift of UK-14,304 in pithed rats. (prejunctional)
[8] = target: T1, Adrenergic receptor alpha-2 (Rattus norvegicus); experiment: Antagonism at alpha-2 adrenergic receptor, determined as dose required to produce a two fold shift of the dose-response curve to UK-14304 on the twitch response in rat vas deferens; type: functional, tissue-based
How it was run: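 Pithed rats, iv. Antagonist given before a cumulative dose-response curve to UK-14,304 on the vas deferens twitch response. DR2 is the antagonist dose (μg/kg) giving a twofold shift of the curve. Separate groups of rats (n = 4-6).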

[9] = system: Rattus norvegicus; experiment: In vivo dose required to inhibit vas deferens contraction by 25% after pretreatment with prazosin in pithed rats. (prejunctional); ant- antagonist; type: functional, organism-based; conditions: filed as antagonist; how it was run: as §1
[10] = system: Rattus norvegicus; experiment: In vivo antagonist dose producing two fold shift of cirazoline in pithed rats. (postjunctional); AG- agonist; type: functional, organism-based; conditions: filed as agonist; how it was run: as §2
[11] = target: T2, Adrenergic receptor alpha-2 (Rattus norvegicus, UniProt P22086+P19328+P22909); experiment: Inhibition of saturable binding of [3H]idazoxan to alpha2-site in rat cerebral cortical membranes.; type: cell membranes, Membrane
T2 sequence (P22086 whole entry): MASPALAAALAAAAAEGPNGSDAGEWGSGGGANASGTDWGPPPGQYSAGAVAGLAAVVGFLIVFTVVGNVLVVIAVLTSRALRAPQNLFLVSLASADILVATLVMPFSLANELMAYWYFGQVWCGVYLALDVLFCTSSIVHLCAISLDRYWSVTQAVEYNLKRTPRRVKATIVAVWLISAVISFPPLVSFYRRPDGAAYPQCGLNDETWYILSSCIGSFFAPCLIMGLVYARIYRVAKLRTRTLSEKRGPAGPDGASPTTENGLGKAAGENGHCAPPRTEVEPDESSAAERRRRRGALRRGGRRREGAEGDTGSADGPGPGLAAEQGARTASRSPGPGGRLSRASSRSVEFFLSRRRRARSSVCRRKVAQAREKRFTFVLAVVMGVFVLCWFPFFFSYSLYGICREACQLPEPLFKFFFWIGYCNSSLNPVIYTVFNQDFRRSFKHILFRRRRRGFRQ
T2 sequence (P19328 whole entry): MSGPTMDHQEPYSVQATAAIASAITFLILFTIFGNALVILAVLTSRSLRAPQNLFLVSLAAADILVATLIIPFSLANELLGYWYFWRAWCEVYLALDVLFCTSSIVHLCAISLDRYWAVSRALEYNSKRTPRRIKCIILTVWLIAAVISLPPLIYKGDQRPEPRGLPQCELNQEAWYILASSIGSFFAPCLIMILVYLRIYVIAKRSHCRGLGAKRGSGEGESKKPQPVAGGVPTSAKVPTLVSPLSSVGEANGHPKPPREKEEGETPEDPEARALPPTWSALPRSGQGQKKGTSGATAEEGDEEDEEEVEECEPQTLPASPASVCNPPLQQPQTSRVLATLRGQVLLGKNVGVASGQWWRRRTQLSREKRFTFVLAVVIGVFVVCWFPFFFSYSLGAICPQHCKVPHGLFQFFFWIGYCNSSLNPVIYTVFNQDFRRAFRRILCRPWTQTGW
T2 sequence (P22909 whole entry): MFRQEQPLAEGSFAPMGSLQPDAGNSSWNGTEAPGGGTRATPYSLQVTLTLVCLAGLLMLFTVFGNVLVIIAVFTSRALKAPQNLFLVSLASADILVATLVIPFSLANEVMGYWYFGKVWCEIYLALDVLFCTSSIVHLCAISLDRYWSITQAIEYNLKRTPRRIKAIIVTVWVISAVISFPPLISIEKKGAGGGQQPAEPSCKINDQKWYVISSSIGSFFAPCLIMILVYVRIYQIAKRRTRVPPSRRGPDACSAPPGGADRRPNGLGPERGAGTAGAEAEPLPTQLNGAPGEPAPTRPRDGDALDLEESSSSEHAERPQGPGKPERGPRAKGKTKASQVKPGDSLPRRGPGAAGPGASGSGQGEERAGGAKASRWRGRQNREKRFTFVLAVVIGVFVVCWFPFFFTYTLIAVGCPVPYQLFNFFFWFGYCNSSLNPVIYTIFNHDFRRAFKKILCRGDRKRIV

[12] = target: T3, Adrenergic receptor alpha-1 (Rattus norvegicus, UniProt P15823+P23944+P43140); experiment: Inhibition of saturable binding of [3H]prazosin to alpha1-site in rat cerebral cortical membranes.; type: cell membranes, Membrane
T3 sequence (P15823 whole entry): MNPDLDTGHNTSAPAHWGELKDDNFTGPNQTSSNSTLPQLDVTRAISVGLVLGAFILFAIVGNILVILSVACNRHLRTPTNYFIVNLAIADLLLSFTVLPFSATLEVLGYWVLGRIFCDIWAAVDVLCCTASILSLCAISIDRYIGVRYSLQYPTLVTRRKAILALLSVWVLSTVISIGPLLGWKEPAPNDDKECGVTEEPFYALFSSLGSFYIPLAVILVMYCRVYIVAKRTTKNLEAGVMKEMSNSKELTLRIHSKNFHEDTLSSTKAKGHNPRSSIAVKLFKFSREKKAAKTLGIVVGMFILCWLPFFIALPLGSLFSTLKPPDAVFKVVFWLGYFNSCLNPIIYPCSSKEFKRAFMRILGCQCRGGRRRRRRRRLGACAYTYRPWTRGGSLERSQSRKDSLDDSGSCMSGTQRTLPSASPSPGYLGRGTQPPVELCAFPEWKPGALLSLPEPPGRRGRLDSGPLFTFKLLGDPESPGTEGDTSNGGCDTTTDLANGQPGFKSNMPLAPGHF
T3 sequence (P23944 whole entry): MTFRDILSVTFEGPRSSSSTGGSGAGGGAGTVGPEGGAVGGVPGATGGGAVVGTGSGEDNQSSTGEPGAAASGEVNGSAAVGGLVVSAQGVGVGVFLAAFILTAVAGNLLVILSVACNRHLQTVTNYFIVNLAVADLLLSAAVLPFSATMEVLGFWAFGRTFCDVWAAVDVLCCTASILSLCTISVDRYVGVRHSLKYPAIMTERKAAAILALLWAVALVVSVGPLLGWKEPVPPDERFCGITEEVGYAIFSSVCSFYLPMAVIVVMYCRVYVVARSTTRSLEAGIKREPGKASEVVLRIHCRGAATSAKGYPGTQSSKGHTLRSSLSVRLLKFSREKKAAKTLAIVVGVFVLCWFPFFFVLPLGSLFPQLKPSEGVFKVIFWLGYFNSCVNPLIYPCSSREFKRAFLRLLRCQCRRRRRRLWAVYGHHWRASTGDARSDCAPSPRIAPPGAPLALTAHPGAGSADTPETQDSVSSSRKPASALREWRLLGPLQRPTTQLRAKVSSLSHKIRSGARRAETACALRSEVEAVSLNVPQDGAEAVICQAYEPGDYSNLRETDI
T3 sequence (P43140 whole entry): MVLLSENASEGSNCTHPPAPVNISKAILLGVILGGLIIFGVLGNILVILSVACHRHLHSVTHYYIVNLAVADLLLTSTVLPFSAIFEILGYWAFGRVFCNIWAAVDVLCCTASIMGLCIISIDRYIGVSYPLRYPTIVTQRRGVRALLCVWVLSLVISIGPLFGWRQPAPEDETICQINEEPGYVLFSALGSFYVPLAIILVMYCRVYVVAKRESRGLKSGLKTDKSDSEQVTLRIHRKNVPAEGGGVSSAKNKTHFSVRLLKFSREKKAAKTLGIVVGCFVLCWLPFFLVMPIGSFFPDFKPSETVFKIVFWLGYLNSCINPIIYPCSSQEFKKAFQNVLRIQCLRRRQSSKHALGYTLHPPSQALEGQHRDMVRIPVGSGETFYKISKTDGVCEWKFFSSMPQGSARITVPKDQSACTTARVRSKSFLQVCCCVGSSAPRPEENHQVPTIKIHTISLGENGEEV

[13] = system: Adrenergic receptor alpha-1 (Rattus norvegicus); experiment: […] towards alpha-1 adrenergic receptor determined as the dose required to produce a two fold shift of the cirazoline on diastolic blood pressure (in vitro); conditions: Artery

Row | SMILES | ED40 [1] | ED25 [2] | Prejunctional agonist potency [3] | Prejunctional antagonist potency [4] | Postjunctional agonist potency [5] | ED40 [6] | DR2 [7] | Prejunctional antagonist potency [8] | ED25 [9] | ED40 [10] | Ki [11] | Ki [12] | Postjunctional antagonist potency [13]
1 | Nc1cc(Cl)c(N=C2NCCN2)c(Cl)c1 [APRACLONIDINE] | 0.7 µg/kg | 0.4 µg/kg |  |  |  |  |  |  |  |  |  |  | 
2 | CN1c2cc(Cl)ccc2CC1C1=NCCN1 (stereo not given) |  |  | 0.019 | Agonist | 0.67 |  |  |  |  |  |  |  | 
3 | CNC[C@H](O)c1cccc(O)c1 [PHENYLEPHRINE] | 0.9 µg/kg |  |  |  |  |  |  |  |  |  |  |  | 
4 | CN1c2cccc(O)c2CC1C1=NCCN1 (stereo not given) | 0.3 µg/kg | 0.2 µg/kg | 0.16 | Agonist | 6.7 | Agonist |  |  |  |  |  |  | 
5 | CN1c2cccc(F)c2CC1C1=NCCN1 (stereo not given) |  | 0.8 µg/kg | 1 | Agonist | 6 | Agonist | 0.0008 mg/kg |  |  |  |  |  | 
6 | Cl.c1ccc(N2c3ccccc3CC2C2=NCCN2)cc1 (stereo not given) | 1.1 µg/kg |  | 0 |  | 5.3 |  | 0.0094 mg/kg | 0.5 | Antagonist | Agonist | 3 nM | 8.4 nM | 
7 | CN1c2cccc(Br)c2CC1C1=NCCN1 (stereo not given) | 0.3 µg/kg | 1.1 µg/kg | 0.34 | Agonist | 3.4 |  |  |  |  |  |  |  | 
8 | c1ccc(COCCN2c3ccccc3CC2C2=NCCN2)cc1 (stereo not given) |  |  | 0 |  | 0 |  |  | 0.05 |  |  |  |  | 18
9 | CN1c2c(Cl)cccc2CC1C1=NCCN1 (stereo not given) | 1.4 µg/kg | 2.2 µg/kg | 0.3 | Agonist | 3.5 |  |  |  |  | Agonist |  |  | 
10 | CN1c2ccc(Cl)cc2CC1C1=NCCN1 (stereo not given) | 14.3 µg/kg |  | 0 |  | 2 |  | 0.0127 mg/kg | 6.8 | Antagonist | Agonist |  |  | 
11 | CCCN1c2ccccc2CC1C1=NCCN1 (stereo not given) | 3.8 µg/kg |  | 0 |  | 3.9 |  | 0.0071 mg/kg | 3.2 | Antagonist | Agonist | 0.96 nM | 3.7 nM | 
12 | COc1cccc2c1N(C)C(C1=NCCN1)C2 (stereo not given) |  |  | 0.4 | Agonist | 8 |  |  |  |  |  |  |  | 
13 | CCN1c2ccccc2CC1C1=NCCN1 (stereo not given) | 3.3 µg/kg |  | 0 |  | 1.4 |  | 0.0016 mg/kg | 9.1 | Antagonist | Agonist | 0.24 nM | 3.72 nM | 
14 | CCN1c2ccccc2CC1(C)C1=NCCN1 (stereo not given) |  |  | 0 |  | 0.03 |  |  | 0.1 |  |  |  |  | 
15 | c1ccc2c(c1)CC(C1=NCCN1)O2 (stereo not given) |  |  | 0 |  | 0.01 |  |  | 1.7 |  |  |  |  | 0.16
16 | COc1cccc2c1CC(C1=NCCN1)N2C (stereo not given) |  |  | 0 |  | 0.62 |  |  | 0.27 |  |  |  |  | 
17 | CCC1(C2=NCCN2)Cc2ccccc2N1C (stereo not given) |  |  | 0 |  | 0 |  |  | 0.005 |  |  |  |  | < 0.012
18 | c1ccc2c(c1)CC(C1=NCCN1)C2 |  |  | 0 |  | 0 |  |  | 0.4 |  |  |  |  | 0.8
19 | CCN1c2ccc(Cl)cc2CC1C1=NCCN1 (stereo not given) | 4.2 µg/kg |  | 0 |  | 5 |  | 0.0059 mg/kg | 8 | Antagonist | Agonist |  |  | 

Reference: ChEMBL document CHEMBL1124112, “Indoline analogues of idazoxan: potent alpha 2-antagonists and alpha 1-agonists” (J Med Chem, 1988)
